Results reported in publication PMC3501595 (Biochemical pharmacology, 2012).

How the values were obtained:
topoisomerase IIα [1] = target: T1, topoisomerase IIα (Homo sapiens, UniProt P11388); assay: kDNA decatenation assay at […] ATP; type: biochemical
topoisomerase IIα [2] = target: T1, topoisomerase IIα; assay: kDNA decatenation gel assay; type: biochemical
Outline: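 Recombinant full-length human topoisomerase IIα. Decatenation: catenated kDNA networks released as individual minicircles in an ATP-dependent reaction, resolved on gel. Cleavage: closed circular pBR322 converted to linear DNA at 37 °C. All components were mixed on ice before the test compound was added. Complexes were trapped with SDS and resolved by ethidium bromide gel electrophoresis.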

topoisomerase IIβ = topoisomerase IIβ (Homo sapiens, UniProt Q02880); assay: cellular ICE assay of covalent enzyme-DNA complexes in K562 cells; type: cell-based
topoisomerase I = target: T2, topoisomerase I (Homo sapiens, UniProt P11387); assay: pBR322 DNA relaxation gel assay; type: biochemical
T2 sequence (P11387 2-765): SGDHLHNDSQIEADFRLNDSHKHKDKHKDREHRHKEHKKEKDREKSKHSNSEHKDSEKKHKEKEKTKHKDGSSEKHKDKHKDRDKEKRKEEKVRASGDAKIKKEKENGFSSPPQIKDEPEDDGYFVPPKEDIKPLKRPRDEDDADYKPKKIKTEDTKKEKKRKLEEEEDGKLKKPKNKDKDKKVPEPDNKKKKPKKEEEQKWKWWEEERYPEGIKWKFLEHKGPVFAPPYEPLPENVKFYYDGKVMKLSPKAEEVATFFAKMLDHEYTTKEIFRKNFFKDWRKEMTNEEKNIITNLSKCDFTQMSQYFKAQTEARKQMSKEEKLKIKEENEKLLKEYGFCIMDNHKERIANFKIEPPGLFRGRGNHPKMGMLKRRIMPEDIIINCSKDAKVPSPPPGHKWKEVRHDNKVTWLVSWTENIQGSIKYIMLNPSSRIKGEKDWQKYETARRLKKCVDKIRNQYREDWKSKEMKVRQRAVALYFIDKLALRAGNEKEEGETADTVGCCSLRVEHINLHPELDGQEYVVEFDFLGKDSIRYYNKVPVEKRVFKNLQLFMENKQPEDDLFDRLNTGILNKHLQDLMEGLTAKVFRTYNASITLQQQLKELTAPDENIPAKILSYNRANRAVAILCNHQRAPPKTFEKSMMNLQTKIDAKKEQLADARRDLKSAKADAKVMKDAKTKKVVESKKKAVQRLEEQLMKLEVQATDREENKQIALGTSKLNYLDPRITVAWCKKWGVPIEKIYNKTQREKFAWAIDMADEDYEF

yeast topoisomerase II = target: T3, yeast topoisomerase II (Saccharomyces cerevisiae, UniProt P06786); assay: ATP/NADH-coupled DNA-independent ATPase assay, purified enzyme; type: biochemical
T3 sequence (P06786 1-1428): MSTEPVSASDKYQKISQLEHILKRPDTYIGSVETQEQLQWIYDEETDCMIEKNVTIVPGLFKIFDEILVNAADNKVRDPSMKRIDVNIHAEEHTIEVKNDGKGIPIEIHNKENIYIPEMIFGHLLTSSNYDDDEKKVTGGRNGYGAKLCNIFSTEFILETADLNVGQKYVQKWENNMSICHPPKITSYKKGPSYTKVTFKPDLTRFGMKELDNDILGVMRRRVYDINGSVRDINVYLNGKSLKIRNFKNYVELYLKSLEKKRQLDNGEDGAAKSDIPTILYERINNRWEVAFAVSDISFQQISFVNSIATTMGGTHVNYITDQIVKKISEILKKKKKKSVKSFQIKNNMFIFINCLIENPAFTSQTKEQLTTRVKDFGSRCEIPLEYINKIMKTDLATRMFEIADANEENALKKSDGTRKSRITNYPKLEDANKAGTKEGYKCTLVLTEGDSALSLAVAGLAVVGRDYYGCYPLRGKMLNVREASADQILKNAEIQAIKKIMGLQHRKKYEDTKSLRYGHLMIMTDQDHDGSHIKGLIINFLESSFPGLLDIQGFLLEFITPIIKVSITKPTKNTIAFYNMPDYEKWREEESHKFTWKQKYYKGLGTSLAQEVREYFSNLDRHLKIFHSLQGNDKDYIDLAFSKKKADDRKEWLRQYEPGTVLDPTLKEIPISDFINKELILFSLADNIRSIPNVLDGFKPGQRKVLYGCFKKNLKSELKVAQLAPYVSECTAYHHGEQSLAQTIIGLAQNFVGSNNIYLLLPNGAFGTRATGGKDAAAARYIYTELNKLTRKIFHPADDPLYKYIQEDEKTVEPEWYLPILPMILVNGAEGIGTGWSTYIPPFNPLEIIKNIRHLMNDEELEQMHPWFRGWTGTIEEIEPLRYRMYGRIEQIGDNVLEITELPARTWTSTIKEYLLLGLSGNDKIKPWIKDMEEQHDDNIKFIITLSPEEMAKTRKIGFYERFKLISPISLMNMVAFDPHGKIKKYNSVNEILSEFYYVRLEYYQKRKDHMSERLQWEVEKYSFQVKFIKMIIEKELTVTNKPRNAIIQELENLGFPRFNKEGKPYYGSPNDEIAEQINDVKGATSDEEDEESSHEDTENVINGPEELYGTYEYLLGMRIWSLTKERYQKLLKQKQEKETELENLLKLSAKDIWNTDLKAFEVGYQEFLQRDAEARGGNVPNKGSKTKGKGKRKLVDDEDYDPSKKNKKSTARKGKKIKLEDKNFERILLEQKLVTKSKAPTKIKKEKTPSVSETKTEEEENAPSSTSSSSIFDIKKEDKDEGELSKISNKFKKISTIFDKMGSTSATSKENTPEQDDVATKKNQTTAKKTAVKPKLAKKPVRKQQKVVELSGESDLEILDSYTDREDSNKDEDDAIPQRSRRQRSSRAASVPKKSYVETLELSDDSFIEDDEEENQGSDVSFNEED

topoisomerase IIβ, sequence (Q02880 2-1626): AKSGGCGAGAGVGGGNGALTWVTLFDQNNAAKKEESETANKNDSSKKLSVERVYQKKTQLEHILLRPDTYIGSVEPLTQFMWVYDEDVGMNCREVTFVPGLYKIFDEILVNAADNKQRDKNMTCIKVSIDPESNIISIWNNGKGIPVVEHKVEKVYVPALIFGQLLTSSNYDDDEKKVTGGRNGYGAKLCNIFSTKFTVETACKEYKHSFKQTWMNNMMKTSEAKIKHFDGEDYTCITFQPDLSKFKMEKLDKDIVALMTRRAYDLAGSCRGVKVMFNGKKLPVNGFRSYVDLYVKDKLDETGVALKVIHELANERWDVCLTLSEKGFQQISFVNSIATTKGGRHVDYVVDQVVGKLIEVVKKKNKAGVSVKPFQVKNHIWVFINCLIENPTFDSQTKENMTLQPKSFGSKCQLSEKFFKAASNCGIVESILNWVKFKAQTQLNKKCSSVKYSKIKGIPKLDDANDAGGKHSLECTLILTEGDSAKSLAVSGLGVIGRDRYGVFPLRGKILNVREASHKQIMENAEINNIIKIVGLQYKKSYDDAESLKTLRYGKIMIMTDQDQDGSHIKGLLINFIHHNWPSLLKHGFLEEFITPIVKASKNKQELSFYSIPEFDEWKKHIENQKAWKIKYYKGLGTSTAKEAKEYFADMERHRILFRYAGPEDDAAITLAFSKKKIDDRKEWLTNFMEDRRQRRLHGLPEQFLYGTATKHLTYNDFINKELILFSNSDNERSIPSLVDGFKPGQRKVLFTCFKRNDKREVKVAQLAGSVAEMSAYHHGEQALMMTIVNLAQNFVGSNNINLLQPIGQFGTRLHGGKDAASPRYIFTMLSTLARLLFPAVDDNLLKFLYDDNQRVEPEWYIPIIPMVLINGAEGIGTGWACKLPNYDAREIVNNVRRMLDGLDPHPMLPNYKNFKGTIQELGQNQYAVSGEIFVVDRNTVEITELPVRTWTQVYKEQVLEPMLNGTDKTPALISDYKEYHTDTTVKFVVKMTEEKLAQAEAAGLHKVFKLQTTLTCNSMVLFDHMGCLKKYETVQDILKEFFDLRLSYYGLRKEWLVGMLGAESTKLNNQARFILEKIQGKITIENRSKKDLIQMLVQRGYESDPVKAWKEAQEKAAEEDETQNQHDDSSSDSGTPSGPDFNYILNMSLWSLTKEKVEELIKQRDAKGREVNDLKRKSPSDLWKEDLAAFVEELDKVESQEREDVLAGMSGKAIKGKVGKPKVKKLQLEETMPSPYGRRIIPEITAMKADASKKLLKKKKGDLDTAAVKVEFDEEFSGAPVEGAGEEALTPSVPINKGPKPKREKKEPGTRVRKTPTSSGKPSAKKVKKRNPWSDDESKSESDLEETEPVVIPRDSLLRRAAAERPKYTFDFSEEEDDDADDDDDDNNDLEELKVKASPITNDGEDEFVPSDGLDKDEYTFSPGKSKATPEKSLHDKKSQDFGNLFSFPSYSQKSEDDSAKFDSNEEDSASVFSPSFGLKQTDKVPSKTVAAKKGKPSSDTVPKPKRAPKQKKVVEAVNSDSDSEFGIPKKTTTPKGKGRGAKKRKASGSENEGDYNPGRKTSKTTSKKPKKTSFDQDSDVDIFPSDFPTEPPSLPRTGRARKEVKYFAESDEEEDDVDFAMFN
T1 sequence (P11388 whole entry): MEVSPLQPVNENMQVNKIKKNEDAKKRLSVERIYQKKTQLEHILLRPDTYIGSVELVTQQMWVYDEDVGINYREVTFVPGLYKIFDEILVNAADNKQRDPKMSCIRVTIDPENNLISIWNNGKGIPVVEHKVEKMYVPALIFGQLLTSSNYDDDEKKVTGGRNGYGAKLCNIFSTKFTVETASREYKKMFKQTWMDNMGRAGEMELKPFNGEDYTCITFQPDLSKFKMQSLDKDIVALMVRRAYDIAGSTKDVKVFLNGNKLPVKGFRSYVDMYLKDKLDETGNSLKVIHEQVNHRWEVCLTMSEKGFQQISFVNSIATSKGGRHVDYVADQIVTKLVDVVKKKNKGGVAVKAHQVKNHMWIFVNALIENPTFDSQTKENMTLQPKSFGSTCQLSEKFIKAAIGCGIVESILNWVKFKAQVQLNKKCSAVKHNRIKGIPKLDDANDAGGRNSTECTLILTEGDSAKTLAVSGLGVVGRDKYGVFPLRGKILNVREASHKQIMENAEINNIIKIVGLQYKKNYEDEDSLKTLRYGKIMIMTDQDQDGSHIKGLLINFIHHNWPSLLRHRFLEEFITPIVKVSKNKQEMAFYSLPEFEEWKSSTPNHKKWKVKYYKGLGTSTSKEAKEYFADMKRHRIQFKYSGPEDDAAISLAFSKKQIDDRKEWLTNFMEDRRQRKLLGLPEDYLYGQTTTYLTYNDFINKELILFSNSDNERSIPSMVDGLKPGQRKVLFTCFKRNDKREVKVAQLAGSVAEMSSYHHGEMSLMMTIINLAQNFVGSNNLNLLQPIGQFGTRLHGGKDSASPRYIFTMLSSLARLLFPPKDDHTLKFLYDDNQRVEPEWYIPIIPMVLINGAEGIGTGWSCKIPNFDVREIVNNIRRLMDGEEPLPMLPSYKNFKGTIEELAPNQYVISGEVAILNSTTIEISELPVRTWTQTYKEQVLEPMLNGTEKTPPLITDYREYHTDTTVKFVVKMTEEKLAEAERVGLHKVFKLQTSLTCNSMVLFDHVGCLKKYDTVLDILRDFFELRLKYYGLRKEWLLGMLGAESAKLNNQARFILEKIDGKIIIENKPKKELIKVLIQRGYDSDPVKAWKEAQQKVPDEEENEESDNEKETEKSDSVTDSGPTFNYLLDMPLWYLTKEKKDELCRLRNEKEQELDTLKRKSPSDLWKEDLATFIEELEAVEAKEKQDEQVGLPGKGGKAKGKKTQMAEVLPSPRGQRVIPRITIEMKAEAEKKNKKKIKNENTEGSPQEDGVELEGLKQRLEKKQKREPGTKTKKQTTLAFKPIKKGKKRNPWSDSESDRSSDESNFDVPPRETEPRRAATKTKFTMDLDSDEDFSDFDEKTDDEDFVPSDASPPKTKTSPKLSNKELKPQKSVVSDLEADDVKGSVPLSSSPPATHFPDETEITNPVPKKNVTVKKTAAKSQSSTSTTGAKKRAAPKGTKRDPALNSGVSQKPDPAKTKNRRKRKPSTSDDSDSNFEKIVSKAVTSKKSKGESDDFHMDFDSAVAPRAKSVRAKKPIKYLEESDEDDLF

| SMILES | IC50 (topoisomerase IIα [1]) [µM] | IC50 (topoisomerase IIα [2]) [µM] | cellular ICE assay of covalent enzyme-DNA complexes in K562 cells (topoisomerase IIβ) | IC50 (topoisomerase I) [µM] | Ki (yeast topoisomerase II) [µM] |
| --- | --- | --- | --- | --- | --- |
| Nc1ncnc2c1ncn2[C@@H]1O[C@H](COP(=O)(O)OP(=O)(O)NP(=O)(O)O)[C@@H](O)[C@H]1O [AMP-PNP] | 2 ± 0.4 |  |  |  |  |
| CN1CCN(c2ccc3nc(-c4c(N)c5c(F)cccc5[nH]c4=O)[nH]c3c2)CC1 [dovitinib] |  | 13 ± 4 | Both dovitinib and etoposide also induced concentration dependent increases in the amount of the topoisomerase IIβ-covalent complex | 6.2 ± 1.7 | 2.4 ± 1.5 |
| COc1cc([C@@H]2c3cc4c(cc3[C@@H](O[C@@H]3O[C@@H]5CO[C@@H](C)O[C@H]5[C@H](O)[C@H]3O)[C@H]3COC(=O)[C@H]23)OCO4)cc(OC)c1O [etoposide, reference compound] |  |  | Both dovitinib and etoposide also induced concentration dependent increases in the amount of the topoisomerase IIβ-covalent complex |  |  |
